Among the data in ChEMBL document CHEMBL1921679, “Synthesis and biological evaluation of novel pyrimidine derivatives as sub-micromolar affinity ligands of GalR2” (Bioorg Med Chem Lett, 2011) are inhibition and IC50 values, retold here.

Assay [1] concerns the target T1, Galanin receptor type 2 (Homo sapiens) (UniProt O43603).
T1 sequence (whole entry): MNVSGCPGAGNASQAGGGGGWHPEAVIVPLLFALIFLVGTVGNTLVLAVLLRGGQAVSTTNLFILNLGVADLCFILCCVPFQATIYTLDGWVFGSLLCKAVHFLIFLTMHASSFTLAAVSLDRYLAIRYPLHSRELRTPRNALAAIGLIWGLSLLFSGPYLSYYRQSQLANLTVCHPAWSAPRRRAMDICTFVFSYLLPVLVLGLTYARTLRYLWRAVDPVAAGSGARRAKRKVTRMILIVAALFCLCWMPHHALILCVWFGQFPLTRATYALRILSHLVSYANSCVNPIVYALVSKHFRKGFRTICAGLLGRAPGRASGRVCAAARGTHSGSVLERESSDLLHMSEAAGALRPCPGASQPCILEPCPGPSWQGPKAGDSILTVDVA
In words: Displacement of [125I]galanin from GalR2 at 10 uM by gamma counting. An outline of the steps: (§1)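 Single-point screen at 1 and 10 μM, in duplicate, with two screens per receptor. Final 125I porcine galanin was 0.1 nM (GalR1) or 0.15 nM (GalR2). Incubation 1 h, room temperature. Filtration through PEI-treated glass fibre, cold PBS/Triton washes, γ-counting.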

In assay [2] the target is T1, Galanin receptor type 2 (Homo sapiens). In words: Displacement of [125I]galanin from GalR2 at 1 uM by gamma counting. The procedure, abridged: as §1
A further assay deals with T2, Galanin receptor type 2 (Homo sapiens, UniProt O43603).
T2 sequence (O43603 whole entry): T1 sequence (whole entry)
In words: Displacement of [125I]galanin from GalR2 by gamma counting. An outline of the steps:
(§2)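 Full-curve competition over 10 nM–100 μM, with a rat galanin control on every plate. Compounds were diluted in 20% DMSO. Membranes were GalR1 2.5 μg or GalR2 5 μg, with 125I porcine galanin at 0.1 nM (GalR1) or 0.15 nM (GalR2), 1 h at room temperature. Filtration, washing and γ-counting followed. IC50 came from a nonlinear one-site competition fit, reported only when the curve bottom fell below 35% of total binding.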
A general note: Displacement assays read how much labelled ligand stays bound in the presence of the test substance.

Assay [3] addresses T3, Galanin receptor type 1 (Homo sapiens, UniProt P47211).
T3 sequence (P47211 whole entry): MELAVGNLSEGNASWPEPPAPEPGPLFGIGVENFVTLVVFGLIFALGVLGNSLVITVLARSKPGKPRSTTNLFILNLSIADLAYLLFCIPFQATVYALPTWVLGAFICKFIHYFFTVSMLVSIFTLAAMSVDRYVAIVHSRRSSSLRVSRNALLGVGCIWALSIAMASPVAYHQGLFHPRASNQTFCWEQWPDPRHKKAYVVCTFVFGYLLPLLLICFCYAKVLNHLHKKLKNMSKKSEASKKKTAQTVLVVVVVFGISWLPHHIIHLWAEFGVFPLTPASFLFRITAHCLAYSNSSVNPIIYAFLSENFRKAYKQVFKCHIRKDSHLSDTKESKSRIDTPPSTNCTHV
Briefly: Displacement of [125I]galanin from GalR1 by gamma counting. An outline of the steps:
as §2

In assay [4] the target is T3, Galanin receptor type 1. Briefly: Displacement of [125I]galanin from GalR1 at 100 uM by gamma counting.

Consider `Cc1c(F)cccc1Nc1cc(N2CCCCC2)nc(N2CCCN(c3ncccc3C(F)(F)F)CC2)n1`, for which the inhibition in assay [1] and in assay [2] was > 50% each time. The IC50 (in general, the concentration that inhibits the measured activity by half) was determined as 0.56 µM at Galanin receptor type 2 and 1.3 µM on Galanin receptor type 1 [3].

Consider `COc1ccc(Nc2cc(Nc3cccc(OC(F)(F)F)c3)nc(NC3CCCCC3)n2)cc1`, for which the inhibition in assay [1] and in assay [2] was > 50% in each case. Also, the IC50 stood at 0.55 µM on Galanin receptor type 2 and 6.82 µM at Galanin receptor type 1 [3].

In the case of `COc1ccc(Nc2cc(N3CCCCC3)nc(N3CCCN(c4ncccc4C(F)(F)F)CC3)n2)cc1`, the inhibition in assay [1] and in assay [2] was > 50% each time. In addition, the IC50 on Galanin receptor type 2 was 1.92 µM; at Galanin receptor type 1 [3], 3.35 µM.

As for `COc1ccc(Nc2cc(Nc3cccc(OC(F)F)c3)nc(NC3CCCCC3)n2)cc1`, the inhibition in assay [1] and in assay [2] was > 50% in each case. For the same compound, the IC50 on Galanin receptor type 2 was 0.77 µM; on Galanin receptor type 1 [3], 5.03 µM.

Turning to `COc1ccc(Nc2cc(Nc3cccc(OC)c3)nc(NC3CCCCC3)n2)cc1`, the inhibition in assay [1] and in assay [2] was > 50% in each case. Further, the IC50 at Galanin receptor type 2 worked out at 1.75 µM; at Galanin receptor type 1 [3], 5.62 µM.

With `COc1ccc(Nc2cc(Nc3ccc(OC(F)F)cc3)nc(NC3CCCCC3)n2)cc1`, the inhibition in assay [1] and in assay [2] was > 50% throughout. The values for the IC50 on Galanin receptor type 2 and on Galanin receptor type 1 [3] were 12.5 µM and 27.5 µM, respectively.

On to `FC(F)Oc1cccc(Nc2cc(Nc3ccccc3)nc(N3CCCCC3)n2)c1`, for which the inhibition in assay [1] and in assay [2] was > 50% in each case. The IC50 on Galanin receptor type 2 came to 4.15 µM; on Galanin receptor type 1 [3] it was 6.9 µM.

Take `COc1ccc(Nc2nc(Nc3ccc(OC)c(F)c3)cc(N3CCCCC3)n2)cc1`: the inhibition in assay [1] and in assay [2] was > 50% in each case. In addition, the IC50 at Galanin receptor type 2 is 0.43 µM; at Galanin receptor type 1 [4], “Not Active”.

On to `COc1ccc(Nc2nc(Nc3ccc(OC(F)(F)F)cc3)cc(N3CCCCC3)n2)cc1`, for which the inhibition in assay [1] and in assay [2] was > 50% in each case. Further, the half-inhibitory concentration (IC50) on Galanin receptor type 2 is 0.33 µM; on Galanin receptor type 1 [4], “Not Active”.

Take `COc1ccc(Nc2nc(Nc3ccc(OC)c(F)c3)cc(N3CCCC(C)C3)n2)cc1` (centres undefined): the inhibition in assay [1] and in assay [2] was > 50% throughout. In addition, the IC50 at Galanin receptor type 2 came out at 1.34 µM; on Galanin receptor type 1 [3], 6.78 µM.

On to `COc1ccc(Nc2nc(Nc3cccc(OC(F)F)c3)cc(N3CCCCC3)n2)cc1`, for which the inhibition in assay [1] and in assay [2] was > 50% each time. Besides, the concentration for half-maximal inhibition (IC50) was 0.54 µM on Galanin receptor type 2 and “Not Active” at Galanin receptor type 1 [4].

With `COc1ccc(Nc2nc(Nc3ccc(F)cc3C)cc(N3CCCCC3)n2)cc1`, the inhibition in assay [1] and in assay [2] was > 50% each time. Besides, the IC50 is 0.98 µM on Galanin receptor type 2 and “Not Active” on Galanin receptor type 1 [4].

On to `COc1ccc(Nc2nc(Nc3ccc(OC)c(F)c3)cc(N3CCCN(C(=O)OC(C)(C)C)CC3)n2)cc1`, for which the inhibition in assay [1] and in assay [2] was > 50% in each case. Moreover, the IC50 was 9.07 µM at Galanin receptor type 2 and 2.82 µM at Galanin receptor type 1 [3].

As for `FC(F)(F)Oc1cccc(Nc2cc(Nc3ccccc3)nc(N3CCCCC3)n2)c1`, the inhibition in assay [1] and in assay [2] was > 50% throughout. For the same compound, the IC50 at Galanin receptor type 2 worked out at 6.62 µM; at Galanin receptor type 1 [3], 34.9 µM.

For `COc1ccc(Nc2cc(Nc3ccccc3)nc(N3CCCCC3)n2)cc1F`, the inhibition in assay [1] and in assay [2] was > 50% each time. For the same compound, the IC50 at Galanin receptor type 2 amounted to 8.65 µM; on Galanin receptor type 1 [3] it was 6.77 µM.

`COc1ccc(Nc2cc(Nc3ccccc3)nc(N3CCCCC3)n2)cc1`: the inhibition in assay [1] and in assay [2] was > 50% throughout. The IC50 worked out at 1.09 µM at Galanin receptor type 2 and 8.59 µM on Galanin receptor type 1 [3].

For the compound `COc1ccc(Nc2nc(Nc3ccc(C)cc3C)cc(N3CCCCC3)n2)cc1`, the inhibition in assay [1] and in assay [2] was > 50% throughout. Besides, the results for the IC50 at Galanin receptor type 2 and on Galanin receptor type 1 [4] were 1.18 µM and “Not Active”, respectively.

As for `Cc1ccc(C)c(Nc2cc(N3CCCCC3)nc(N3CCCN(c4ncccc4C(F)(F)F)CC3)n2)c1`, the inhibition in assay [1] and in assay [2] was > 50% throughout. Further, the IC50 on Galanin receptor type 2 amounted to 2.08 µM; at Galanin receptor type 1 [3], 3.9 µM.

For `COc1ccc(Nc2nc(Nc3ccc(OC)c(F)c3)cc(N3CCCCCC3)n2)cc1`, the inhibition in assay [1] and in assay [2] was > 50% in each case. Further, the IC50 worked out at 0.77 µM at Galanin receptor type 2 and 5.48 µM on Galanin receptor type 1 [3].

As for `COc1ccc(Nc2cc(Nc3ccc(OC(F)(F)F)cc3)nc(NC3CCCCC3)n2)cc1`, the inhibition in assay [1] and in assay [2] was > 50% throughout. In addition, the IC50 amounted to 1.06 µM at Galanin receptor type 2 and 5.93 µM on Galanin receptor type 1 [3].

For the compound `COc1ccc(Nc2nc(Nc3ccc(C(F)(F)F)cc3)cc(N3CCCCC3)n2)cc1`, the inhibition in assay [1] and in assay [2] was > 50% in each case. In addition, the IC50 at Galanin receptor type 2 is 0.78 µM; at Galanin receptor type 1 [4], “Not Active”.

As to `c1ccc(Nc2cc(NCc3ccc4c(c3)OCO4)nc(N3CCCCC3)n2)cc1`, the inhibition in assay [1] and in assay [2] was > 50% each time. The results for the IC50 on Galanin receptor type 2 and on Galanin receptor type 1 [4] were 3.69 µM and “Not Active”, respectively.

Turning to `COc1ccc(Nc2nc(Nc3cc(C)ccc3C)cc(N3CCCCC3)n2)cc1`, the inhibition in assay [1] and in assay [2] was > 50% throughout. The IC50 at Galanin receptor type 2 was 0.44 µM; at Galanin receptor type 1 [4], “Not Active”.

As for `COc1ccc(Nc2nc(Nc3ccc(F)c(Cl)c3)cc(N3CCCCC3)n2)cc1`, the inhibition in assay [1] and in assay [2] was > 50% throughout. Besides, the IC50 on Galanin receptor type 2 is 4.18 µM; on Galanin receptor type 1 [4] it was “Not Active”.

With `COc1ccc(Nc2nc(Nc3ccc(OC)c(F)c3)cc(N3CCN(c4ccccc4)CC3)n2)cc1`, the inhibition in assay [1] and in assay [2] was > 50% in each case. Also, the IC50 at Galanin receptor type 2 came to 24.9 µM; at Galanin receptor type 1 [3] it was 6.82 µM.

`CCN(CC)c1cc(Nc2ccc(OC)c(F)c2)nc(Nc2ccc(OC)cc2)n1`: the inhibition in assay [1] and in assay [2] was > 50% throughout. The half-inhibitory concentration (IC50) at Galanin receptor type 2 is 2.85 µM; at Galanin receptor type 1 [4], “Not Active”.

As to `COc1ccc(Nc2cc(Nc3cccc(OC)c3)nc(N3CCCC3)n2)cc1`, the inhibition in assay [1] and in assay [2] was > 50% throughout. In addition, the IC50 at Galanin receptor type 2 stood at 0.93 µM; at Galanin receptor type 1 [3], 4.6 µM.

Consider `COc1ccc(Nc2cc(Nc3ccc(OC)cc3)nc(N3CCCC3)n2)cc1`, for which the inhibition in assay [1] and in assay [2] was > 50% each time. In addition, the IC50 was 8.04 µM at Galanin receptor type 2 and “Not Active” on Galanin receptor type 1 [4].

For `COc1ccc(Nc2nc(Nc3cccc(OC(F)(F)F)c3)cc(N3CCCCC3)n2)cc1`, the inhibition in assay [1] and in assay [2] was > 50% in each case. For the same compound, the IC50 at Galanin receptor type 2 was 0.38 µM; at Galanin receptor type 1 [4] it was “Not Active”.

In the case of `COc1ccc(Nc2cc(N3CCN(c4ccccc4)CC3)nc(N3CCCC3)n2)cc1`, the inhibition in assay [1] and in assay [2] was > 50% each time. The IC50 was 3.4 µM on Galanin receptor type 2 and 12.8 µM on Galanin receptor type 1 [3].

In the case of `COc1ccc(Nc2cc(N3CCCCC3)nc(N3CCCN(c4ncccc4C(F)(F)F)CC3)n2)cc1F`, the inhibition in assay [1] and in assay [2] was > 50% throughout. Besides, the IC50 on Galanin receptor type 2 worked out at 2.03 µM; on Galanin receptor type 1 [3] it was 6.32 µM.
